In the library only some 2.6% were active in any assay of this set; here they are far more common.
CHT allo act – CHT positive allosteric modulators, primary screen, cell-based, membrane potential dye, choline EC20; High affinity choline transporter 1 (Homo sapiens), Q9GZV3; B-score at 10 µM; CHT-expressing cells; active compounds read high; LV-AA mutant CHT in HEK293 cells; hit rate 0.49% among 310,000;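 active means initial fluorescence not abnormally high and integrated response B-score, plate-corrected, over 3 SD above library mean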
Target sequence (Q9GZV3 whole entry, looked up): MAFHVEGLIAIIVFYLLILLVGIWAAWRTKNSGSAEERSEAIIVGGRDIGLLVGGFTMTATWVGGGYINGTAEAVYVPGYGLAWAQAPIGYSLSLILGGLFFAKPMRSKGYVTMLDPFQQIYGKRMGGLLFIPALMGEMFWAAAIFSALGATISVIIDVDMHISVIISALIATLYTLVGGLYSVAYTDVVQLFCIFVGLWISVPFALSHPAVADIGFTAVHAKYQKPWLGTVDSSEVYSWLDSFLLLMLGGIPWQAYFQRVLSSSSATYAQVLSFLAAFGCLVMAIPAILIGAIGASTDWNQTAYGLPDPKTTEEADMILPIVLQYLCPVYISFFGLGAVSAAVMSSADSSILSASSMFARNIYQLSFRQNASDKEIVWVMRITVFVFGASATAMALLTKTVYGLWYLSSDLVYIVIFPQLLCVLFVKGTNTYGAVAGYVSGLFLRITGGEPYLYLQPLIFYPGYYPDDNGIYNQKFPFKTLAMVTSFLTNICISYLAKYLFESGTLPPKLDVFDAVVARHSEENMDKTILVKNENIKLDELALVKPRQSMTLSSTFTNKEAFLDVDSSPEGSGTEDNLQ
KCC2 mod – KCC2 cotransporter modulators, thallium flux, primary screen, cell-based, HEK293 KCC2, FluoZin-2 fluorescence, MLSMR; Solute carrier family 12 member 5 (Homo sapiens), Q9H2X9; KCC2 cells, thallium flux FluoZin-2 fluorescence; B-score of Tl+ flux slope (higher = more flux/activation; lower = inhibition) at 10 µM; hit rate 2.2% among 190,000;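 active means thallium flux slope and its plate-corrected score both differing from the plate sample mean at a set confidence after two filtering rounds, in either direction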;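 further: slope of fluorescence scaled to starting intensity during 10 to 20 s after thallium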
CHT inh – inhibitors of human choline transporter CHT; CHT-expressing cells, membrane potential dye, choline response; active compounds read low; B-score at 10 µM; hit rate 0.86% among 310,000;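 active means B-score over 3 SD under the library average, and starting fluorescence ratio not unusually high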;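 further: choline stimulus applied at its EC90 after an EC20 pre-addition; B-score computed on integrated fluorescence ratio after choline addition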
Rad51 HR inh – human RAD51 strand exchange inhibitors, primary screen, biochemical, fluorescence | inhibition, % at 10 µM | hit rate 0.085% among 200,000 | hRad51 DNA strand exchange, fluorescence dequenching;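 active means inhibition above 40% at the single screening dose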;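 further: 0% = DMSO control wells and 100% = blanks with heterologous ssDNA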
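Test system: preformed human Rad51 ssDNA filaments. Compound dosing: single dose, 10 µM final compound. Incubation: filaments 15 min 37 °C, then compound 30 min. Technique: FRET fluorescence dequenching, excitation 485 nm, emission 520 nm. Read-out basis: percent inhibition from fluorescence, normalised to plate control and blank means. Benchmarks: plate controls and plate blanks.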
KCC2 secondary – KCC2 modulators in sodium-free buffer, confirmation, cell-based, HEK293 KCC2, thallium flux, secondary assay; hit rate 15% among 3,700; shares compounds with KCC2 mod; FluoZin2 fluorescence; active compounds read high; normalised thallium flux (F/F0 slope) at 10 µM;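 active means thallium flux slope above the same plate's solvent-only control mean plus 3 SD; inconclusive means the two replicate wells disagree; inactive means no significant difference from solvent-only control wells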
KCC2 bumet counter – thallium flux persisting under bumetanide in KCC2 cells, confirmation, counter-screen for KCC2 modulator project, cell-based, HEK293 KCC2, FluoZin2, secondary assay 3; shares compounds with KCC2 mod; HEK293-KCC2 + bumetanide/ouabain; active compounds read high; normalized thallium flux at 10 µM; hit rate 49% among 3,700; AID 1714, 2009;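 active means thallium entry rate above the same plate's blocked-transporter control wells by more than 3 SD; inconclusive means the two repeat wells disagree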;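 further: raw slope of fluorescence over initial fluorescence between 10 and 20 s after thallium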
KCC2 sec2 – KCC2 modulators without ouabain present, confirmation, cell-based, HEK293 KCC2, thallium flux, FluoZin2, secondary assay 2 | shares compounds with KCC2 mod | thallium flux FluoZin2 fluorescence; actives lie on both sides; F/F0 rise rate, 10–20 s post-thallium | normalized thallium flux at 10 µM | hit rate 23% among 3,700 | AID 1715, 2009;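 active means thallium flux slope more than 3 SD above or below the plate's solvent-only control mean, mostly below; inconclusive means the two repeat wells disagreed; inactive means no significant shift from solvent-only controls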;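 further: raw slope with 0.1% DMSO as baseline and bumetanide as block control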
HEK counter1 – thallium flux modulation in parental HEK cells, confirmation, counter-screen for KCC2 modulator project, cell-based, counterscreen 1 | shares compounds with KCC2 mod | HEK293 parental cells, thallium flux FluoZin2, ouabain; baseline-ratio fluorescence slope, 10–20 s after thallium | thallium flux rate (normalised fluorescence) at 10 µM | hit rate 46% among 3,700 | AID 1716, 2009;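 active means thallium flux rate significantly above the same plate's solvent-only control wells, beyond their mean plus 3 SD; inconclusive means the two replicate wells gave conflicting results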
KCC2 ouabain – KCC2 inhibitors and activators, ouabain retest, confirmation, HEK-KCC2 cells | shares compounds with KCC2 mod | HEK293-KCC2, thallium flux FluoZin2 fluorescence; bidirectional: low = inhibitor, high = activator | raw Tl+ flux slope (below DMSO = inhibition, above = activation) at 10 µM | hit rate 48% among 3,700;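 active means thallium flux slope beyond 3 SD from same-plate DMSO control mean in most replicates, usually higher, sometimes lower; inconclusive means repeat tests gave conflicting results; inactive means no significant difference from controls in most replicates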;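 further: slope of initial-normalized fluorescence between seconds 10 and 20 after thallium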
HEK counter2 – native HEK Tl+ uptake effects, second counter-screen – HEK cells, counterscreen 2, counter-screen for KCC2 modulator project, confirmation | thallium flux slope at 10 µM | hit rate 33% among 3,700 | HEK293 parental, thallium flux FluoZin-2 fluorescence slope | shares compounds with KCC2 mod | AID 1718, 2009;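 active means thallium flux slope above the same plate's solvent-control mean plus 3 SD in both duplicate wells; inconclusive means duplicate wells that disagreed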;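 further: run without ouabain in cells lacking the KCC2 cotransporter; slope of fluorescence scaled to its starting value between 10 and 20 s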
Active calls of the source: *.

For COc1ccc2c(C)cc(=S)[nH]c2c1 the results were KCC2 mod 8*, Rad51 HR inh 6, KCC2 secondary 0.017, KCC2 bumet counter 0.015*, KCC2 sec2 0.03, HEK counter1 0.013*, KCC2 ouabain 0.019 and HEK counter2 0.014*.
CC(C)Cn1c(-c2csc3c2CCCC3)n[nH]c1=S was read as CHT allo act inactive, KCC2 mod 4.8*, CHT inh inactive, KCC2 secondary 0.011, KCC2 bumet counter 0.033*, KCC2 sec2 0.031, HEK counter1 0.011*, KCC2 ouabain 0.029* and HEK counter2 0.01.
For O=C(N/N=C/c1ccccn1)c1cc(-c2ccc(Cl)cc2)nc2ccccc12 the results were CHT allo act inactive, KCC2 mod 7.5*, CHT inh inactive, KCC2 secondary inconclusive, KCC2 bumet counter 0.042*, KCC2 sec2 0.033, HEK counter1 0.018*, KCC2 ouabain 0.027 and HEK counter2 inconclusive.
For Cn1c(SCC(=O)c2ccc3c(c2)NC(=O)CO3)nc2ccccc21 the results were CHT allo act inactive, KCC2 mod -0.88, CHT inh inactive and Rad51 HR inh -10.
For CCOc1cc(OCC)cc(C(=O)NC(=S)Nc2cccc(C(F)(F)F)c2)c1 the results were CHT allo act inactive, KCC2 mod 3.3*, CHT inh inactive, KCC2 secondary 0.0058, KCC2 bumet counter 0.014*, KCC2 sec2 0.034, HEK counter1 0.013*, KCC2 ouabain inconclusive and HEK counter2 0.014*.
For COc1ccc(C(=O)C2=NN(C(C)=O)CC2c2ccco2)cc1 (stereo not drawn) the results were CHT allo act inactive, KCC2 mod 0.079, CHT inh inactive and Rad51 HR inh 0.
Cc1ccc(O)c(C(=O)CC(=O)c2ccccc2Cl)c1 was read as CHT allo act inactive, CHT inh inactive, Rad51 HR inh -8, KCC2 secondary inconclusive, KCC2 bumet counter 0.064*, KCC2 sec2 0.03, HEK counter1 0.038*, KCC2 ouabain 0.055* and HEK counter2 0.012*.
Screening O=C(c1ccccc1)N(Cc1cccnc1)C1(C(=O)Nc2ccccc2)CCCCC1 returned CHT allo act inactive, KCC2 mod 0.15, CHT inh inactive and Rad51 HR inh 18.
For COC(=O)c1sccc1NC(=S)NCc1ccc(Cl)cc1 the results were CHT allo act inactive, KCC2 mod 160*, CHT inh inactive, Rad51 HR inh 13, KCC2 secondary 0.07*, KCC2 bumet counter 0.16*, KCC2 sec2 0.058*, HEK counter1 inconclusive, KCC2 ouabain 0.12* and HEK counter2 0.058*.

Screening data: PubChem BioAssay, several laboratories
